This note sets out measurements from ChEMBL document CHEMBL1133165, “Synthesis and cytostatic activity of substituted 6-phenylpurine bases and nucleosides: application of the Suzuki-Miyaura cross-coupling reactions of 6-chloropurine derivatives with phenylboronic acids” (J Med Chem, 2000).

pIC50: −log10 of the molar value. Some results are limits rather than exact numbers.

The test system of experiment [1] is CCRF-CEM. In words: In vitro inhibition of cell growth (Cytostatic activity) of human T-lymphoblastoid CCRF-CEM cell line (ATCC CCL 119). The experiment is classed as functional, cell-based. In short, it runs like this:
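CCRF-CEM cells grown in RPMI 1640 with L-glutamine (0.3 g/L) and 10% bovine serum, seeded at 10⁵ mL^-1. After 24 h at 37 °C under CO₂, compounds were added at five concentrations. Cells were counted with a cell counter 72 h after addition. IC50 values were derived from the counts.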

For experiment [2], the system named is HeLa. In words: In vitro inhibition of cell growth (Cytostatic activity) of human cervix carcinoma HeLa S3 cells (ATCC CCL 2.2). The experiment is classed as functional, cell-based.
Experiment [3] concerns L1210. In words: In vitro inhibition of cell growth (Cytostatic activity) of mouse leukemia L1210 cells (ATCC CCL 219). The experiment is classed as functional, cell-based.
Experiment [4] concerns L1210. In words: In vitro inhibition of cell growth (Cytostatic activity) of mouse leukemia L1210 cells (ATCC CCL 219); inhibition @ 10 uM/L. The experiment is classed as functional.
Experiment [5] deals with CCRF-CEM. In words: In vitro inhibition of cell growth (Cytostatic activity) of human T-lymphoblastoid CCRF-CEM cell line (ATCC CCL 119); inhibition @ 10 uM/L. The experiment is classed as functional.
In experiment [6] the test system is HeLa. In words: In vitro inhibition of cell growth (Cytostatic activity) of human cervix carcinoma HeLa S3 cells (ATCC CCL 2.2); inhibition @ 10 uM/L. The experiment is classed as functional.

For orientation: pIC50 means the negative decadic logarithm of the IC50, by convention in mol/L. A lower pIC50 goes with a large IC50. Take `OC[C@H]1O[C@@H](n2cnc3c(-c4ccccc4)ncnc32)[C@H](O)[C@@H]1O`: the pIC50 with CCRF-CEM [1] is 6.15; in the experiment on HeLa [2], 5.57; in the experiment with L1210 [3], 5.05.
A word on the Inhibition: it is how much of the control response was suppressed. Low values mean a weak effect, high ones a strong effect. For the molecule `CC(=O)OC[C@H]1O[C@@H](n2cnc3c(-c4ccc(F)cc4)ncnc32)[C@H](OC(C)=O)[C@@H]1OC(C)=O`, the pIC50 was 5.40 in the experiment with CCRF-CEM [1] and 4.82 in the experiment with HeLa [2]. This molecule came in with an Inhibition with L1210 [4] of less than 20%.
Consider `CC(=O)OC[C@H]1O[C@@H](n2cnc3c(-c4ccc(F)cc4F)ncnc32)[C@H](OC(C)=O)[C@@H]1OC(C)=O`, for which the Inhibition with CCRF-CEM [5], with HeLa [6] and in the experiment with L1210 [4] was less than 20% each time.
In the case of `CC(=O)OC[C@H]1O[C@@H](n2cnc3c(-c4ccccc4C)ncnc32)[C@H](OC(C)=O)[C@@H]1OC(C)=O`, the Inhibition with CCRF-CEM [5], in the experiment with HeLa [6] and in the experiment on L1210 [4] was less than 20% each time.
On to `COc1ccc(-c2ncnc3c2ncn3[C@@H]2O[C@H](COC(C)=O)[C@@H](OC(C)=O)[C@H]2OC(C)=O)cc1`, for which the figures for the pIC50 with CCRF-CEM [1], with HeLa [2] and in the experiment on L1210 [3] were 5.37, 4.72 and 4.77, respectively.
Take `CC(=O)OC[C@H]1O[C@@H](n2cnc3c(-c4ccc(C)cc4)ncnc32)[C@H](OC(C)=O)[C@@H]1OC(C)=O`: the Inhibition in the experiment on CCRF-CEM [5], with HeLa [6] and in the experiment with L1210 [4] was less than 20% each time.
For the molecule `CC(=O)OC[C@H]1O[C@@H](n2cnc3c(-c4ccc(F)c(F)c4)ncnc32)[C@H](OC(C)=O)[C@@H]1OC(C)=O`, the negative-log IC50 (pIC50) in the experiment on CCRF-CEM [1] was 5.08; in the experiment on HeLa [2], 4.82. In the experiment with L1210 [4], this molecule displayed an Inhibition of less than 20%.
In the experiment on CCRF-CEM [1], `CC(=O)OC[C@H]1O[C@@H](n2cnc3c(-c4ccccc4)ncnc32)[C@H](OC(C)=O)[C@@H]1OC(C)=O` showed a pIC50 of 4.98. The Inhibition in the experiment with HeLa [6] and in the experiment with L1210 [4] was less than 20% in each case.
In the case of `COc1cccc(-c2ncnc3c2ncn3[C@@H]2O[C@H](COC(C)=O)[C@@H](OC(C)=O)[C@H]2OC(C)=O)c1`, the Inhibition with CCRF-CEM [5], in the experiment on HeLa [6] and with L1210 [4] was less than 20% each time.
In turn, `CC(=O)OC[C@H]1O[C@@H](n2cnc3c(-c4ccc(Cl)cc4)ncnc32)[C@H](OC(C)=O)[C@@H]1OC(C)=O` had a pIC50 in the experiment with CCRF-CEM [1] of 5.37. Also, the Inhibition in the experiment on HeLa [6] and in the experiment with L1210 [4] was less than 20% each time.
Take `CCOc1ccc(-c2ncnc3c2ncn3[C@@H]2O[C@H](COC(C)=O)[C@@H](OC(C)=O)[C@H]2OC(C)=O)cc1`: the pIC50 in the experiment with CCRF-CEM [1] is 5.42. The Inhibition in the experiment with HeLa [6] and in the experiment on L1210 [4] was less than 20% throughout.
Take `CCOc1ccc(-c2ncnc3c2ncn3C2O[C@H](CO)[C@@H](O)[C@H]2O)cc1` (some centres not stated): the figures for the pIC50 in the experiment with CCRF-CEM [1], in the experiment on HeLa [2] and in the experiment with L1210 [3] were 6.22, 5.30 and 5.60, respectively.
`COc1cccc(-c2ncnc3c2ncn3C2O[C@H](CO)[C@@H](O)[C@H]2O)c1` (some centres not stated) gave a pIC50 with CCRF-CEM [1] of 5.32.
Consider `COc1ccc(-c2ncnc3c2ncn3C2O[C@H](CO)[C@@H](O)[C@H]2O)cc1` (some centres not stated), for which the negative logarithm of the IC50 (pIC50) in the experiment on CCRF-CEM [1] was 6.60; in the experiment with HeLa [2], 5.37; with L1210 [3], 5.82.
In the case of `OC[C@H]1OC(n2cnc3c(-c4ccc(F)c(F)c4)ncnc32)[C@H](O)[C@@H]1O` (some centres not stated), the pIC50 in the experiment on CCRF-CEM [1] is 5.85; in the experiment with HeLa [2], 5.60; with L1210 [3], 4.70.
In the case of `OC[C@H]1OC(n2cnc3c(-c4ccc(F)cc4)ncnc32)[C@H](O)[C@@H]1O` (some centres not stated), the negative-log IC50 (pIC50) was 6.12 with CCRF-CEM [1], 5.60 in the experiment on HeLa [2] and 5.35 in the experiment on L1210 [3].
As to `Cc1ccc(-c2ncnc3c2ncn3C2O[C@H](CO)[C@@H](O)[C@H]2O)cc1` (some centres not stated), the pIC50 in the experiment on CCRF-CEM [1] was 5.82.
For `OC[C@H]1OC(n2cnc3c(-c4ccc(Cl)cc4)ncnc32)[C@H](O)[C@@H]1O` (some centres not stated), the pIC50 with CCRF-CEM [1] was 6.05; with HeLa [2], 5.30.
For the molecule `Cc1ccccc1-c1ncnc2c1ncn2C1O[C@H](CO)[C@@H](O)[C@H]1O` (some centres not stated), the Inhibition with CCRF-CEM [5], with HeLa [6] and in the experiment with L1210 [4] was less than 20% in each case.
